A selection: hits, their analogues and other compounds. The true share with any hit is near 2.2%.
Mcl-1 Bim block – disrupts Bim peptide binding to human Mcl-1; inhibition, % at 10 µM; 0.1% of 190,000 active; Bead-based flow cytometry, Bim peptide-Mcl-1 binding; in the data active = inhibition above about 40%;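 note: 0% = no compound tracer wells and 100% = peptide blocker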
Target sequence (Q07820 whole entry, looked up): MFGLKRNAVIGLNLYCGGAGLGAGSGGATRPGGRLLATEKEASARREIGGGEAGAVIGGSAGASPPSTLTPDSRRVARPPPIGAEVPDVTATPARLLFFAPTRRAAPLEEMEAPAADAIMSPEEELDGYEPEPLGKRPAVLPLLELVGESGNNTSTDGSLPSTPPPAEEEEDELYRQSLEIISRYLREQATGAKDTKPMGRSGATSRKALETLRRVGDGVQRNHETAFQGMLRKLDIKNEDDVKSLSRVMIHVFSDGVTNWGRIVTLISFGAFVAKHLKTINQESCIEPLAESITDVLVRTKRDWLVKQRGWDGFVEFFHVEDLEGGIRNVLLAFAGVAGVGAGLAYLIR
Mcl1 Bid PPI – Mcl-1/Bid interaction inhibition; TR-FRET Mcl-1/Bid-Dy647 peptide binding, 1536-well; inhibition, % at 21.7 µM; 0.97% of 220,000 active; AID 1021;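 active = compounds that cut the binding signal by more than half at the single screening dose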;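 note: His-tagged Mcl-1 with europium anti-His antibody binding Bid BH3 peptide; 0% = Mcl-1 plus peptide wells and 100% = peptide-only wells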
Mcl1-Noxa inh – Mcl-1/Noxa interaction inhibition; Q07820; TR-FRET Mcl-1/Noxa peptide binding, 2 h; inhibition, % at 21.7 µM; 1.5% of 220,000 active;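 active = compounds that cut the protein-peptide binding signal by more than 50% relative to plate controls in a single-dose test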;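 note: His-tagged Mcl-1 with rhodamine Noxa BH3 peptide and terbium anti-His antibody; 0% = Mcl-1 plus Noxa peptide wells and 100% = peptide-only wells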
RBBP9 inhibitor – blocks human serine hydrolase RBBP9. inhibition, % at 7.94 µM. recombinant RBBP9, FP-Rh probe fluorescence polarization. 0.2% of 220,000 active. O75884. AID 1515;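 active = inhibition above the campaign mean of all tested compounds plus 3 SD, cut at about 14% in these data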;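 note: plate controls were DMSO wells with RBBP9 for no effect and wells lacking RBBP9 protein for full effect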
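Material: RBBP9 protein. Amount: RBBP9 at 2.5 µM in dispensed solution, before mixing. Schedule: 30 min then 45 min, 25 °C. Medium: Tris buffer pH 8.0, NaCl, Pluronic. Measured by: fluorescence polarization. Measure: percent inhibition from mP, scaled between DMSO and no-protein wells. Replication: one well per compound.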
EBV gp42 inh – blocks Epstein-Barr virus glycoprotein 42 binding; Q1HVG2; 0.42% of 220,000 active; Fluorescence polarization binding assay, mP read-out; AID 1085; inhibition, % (tested at 21.74 µM); in the data active = inhibition above about 50%
MCL1-BIM inh – MCL1-BIM-BH3 interaction inhibition (human) | GST-MCL1 / FITC-Bim-BH3 fluorescence polarization | inhibition, % at 10.9 µM | 0.68% of 320,000 active | AID 2057;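 active = inhibition above the mean inhibition of all tested compounds plus 3 SD, set per campaign, cut at about 40% in these data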;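 note: 0% = DMSO wells and 100% = unlabeled Bim-BH3 peptide control; higher means more loss of mP so more displacement of Bim peptide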
Bcl-xL conf – counter-screen for MCL1 inhibitors: confirmation of human Bcl-xL inhibitors; GST-Bcl-xL / FITC-Bim BH3 peptide FP binding; AID 2166; 54% of 1,700 active; shares compounds with MCL1-BIM inh; inhibition, % at 10.9 µM;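 active = inhibition above a cutoff equal to the mean inhibition of all tested compounds plus 3 SD, cut at about 30% in these data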;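 note: 0% = DMSO wells and 100% = unlabeled Bim BH3 control peptide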
Target sequence (Q07817 whole entry, looked up): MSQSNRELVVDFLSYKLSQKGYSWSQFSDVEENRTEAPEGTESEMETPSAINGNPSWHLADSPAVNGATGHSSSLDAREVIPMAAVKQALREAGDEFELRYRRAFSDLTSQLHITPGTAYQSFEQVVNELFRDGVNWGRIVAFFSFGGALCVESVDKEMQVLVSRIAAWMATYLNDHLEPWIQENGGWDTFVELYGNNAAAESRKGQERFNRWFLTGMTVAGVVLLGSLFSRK
MCL1 inh confirm – MCL1-BIM-BH3 interaction inhibition, confirmation; shares compounds with MCL1-BIM inh; GST-MCL1 / FITC-Bim-BH3 fluorescence polarization; inhibition, % at 10.9 µM; 61% of 1,700 active; AID 2168;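 active = inhibition above the average of all tested compounds plus 3 SD, cut at about 40% in these data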;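 note: 0% = DMSO wells and 100% = unlabeled Bim-BH3 control peptide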
* marks the source's active call; other numbers are inactive results; . = no result shown; + = active, no number.

SMILES | Mcl-1 Bim block | Mcl1 Bid PPI | Mcl1-Noxa inh | RBBP9 inhibitor | EBV gp42 inh | MCL1-BIM inh | Bcl-xL conf | MCL1 inh confirm
O=C(C1=NNC2C(=O)N(c3ccccc3)C(=O)C12)c1nc(Cl)ccc1Cl (configuration not stated) | 2 | -3 | 10 | -4 | -5 | 5 | . | .
COc1cc(OC)cc(N(C(=O)c2ccco2)C(C(=O)NC2CCCC2)c2ccc(N3CCOCC3)cc2)c1 (configuration not stated) | . | . | . | . | . | 4 | . | .
O=C(OCC(=O)N1CCN(C(=O)c2ccco2)CC1)c1cc(-c2ccco2)nc2ccccc12 | 1 | -1 | 99* | -5 | 76* | 82* | 29 | 73*
COc1ccc(/C=N/NC(=O)CCN2CCN(c3ccccc3)CC2)c(OC)c1OC | -3 | -18 | 22 | 2 | 4 | -1 | . | .
O=C1/C(=C\c2cc([N+](=O)[O-])ccc2O)SC(=S)N1Cc1ccc(Cl)cc1 | . | . | . | . | . | 66* | 88* | 105*
CNc1ccc2c3c(cccc13)C(=O)N(C)C2=O | . | . | . | . | . | + | + | +
CCCCn1c(SCC(=O)Nc2ccc(NC(C)=O)cc2)nc2ccccc2c1=O | . | . | . | . | . | 2 | . | .
O=C(C[n+]1cc(Br)cc2ccccc21)c1ccc(Br)cc1 | . | . | . | . | . | 94* | 55* | 74*
CCOC(=O)CNC1CC(=O)N(c2ccc(Br)cc2)C1=O (configuration not stated) | . | . | . | . | . | 2 | . | .
CC1CN(C(=O)CCc2cc(C(C)(C)C)c(O)c(C(C)(C)C)c2)CC(C)O1 (configuration not stated) | . | . | . | . | . | -2 | . | .
CN(C(=O)CN1C(=O)NC(C)(c2cccc(Br)c2)C1=O)C1CCCCC1 (configuration not stated) | . | . | . | . | . | 82* | 4 | 0
CC(N=Cc1cccc(O)c1O)c1ccccc1 (configuration not stated) | -9 | -10 | 52* | -11 | -16 | 66* | 32* | 71*
CCN(CC)c1ccc2cc(-c3nc(-c4ccc(OC)cc4)cs3)c(=O)oc2c1 | . | -19 | -1 | -4 | 92* | 110* | 115* | 134*
Cc1ccc(/C=C2\Oc3cc(OC(=O)N4CCOCC4)ccc3C2=O)cc1 | -3 | -6 | 21 | -6 | -1 | -4 | . | .
CCOC(=O)C/C(C)=N/NC(=O)CNc1cccc(Cl)c1C | 0 | -15 | -10 | -12 | 3 | 43* | 1 | 2
COc1cccc(CN2C(=O)CCC2(C)C(=O)NCCc2ccc(OC)c(OC)c2)c1 (configuration not stated) | . | . | . | . | . | 9 | . | .
N#C/C(=C\c1ccc(O)c(O)c1)C(=O)Nc1cccc2ncccc12 | . | . | . | . | . | 71* | 33* | 69*
CCOC(=O)[C@H]1[C@H]2COc3ccc(Cl)cc3[C@@H]2N2C(=O)c3cc(F)ccc3NC(=O)[C@@]12C | . | . | . | . | . | 3 | . | .
CCn1c(CSc2ncccn2)nnc1SCC(=O)N1CCc2ccccc21 | -4 | -5 | 30 | -2 | -19 | 103* | 7 | -1
O=C1NC(=S)/C(=C\c2ccc(-c3ccccc3Cl)o2)S1 | -2 | -28 | 100* | -2 | 60* | 62* | 91* | 116*
Clc1ccccc1CN1CCSCC1 | . | . | . | . | . | 14 | . | .
CCOC(=O)C[C@H]1c2ccc(C(F)(F)F)cc2S(=O)(=O)N1c1cccc(OC)c1 | . | . | . | . | . | 41* | -5 | 43*
Cc1cc(C)n2nc3nc4c(cc3c2n1)CCCC4 | -2 | 15 | 35 | 7 | 2 | 106* | 22 | 18
Cn1c(N)c(-c2ccccc2)c2ccc([N+](=O)[O-])cc2c1=O | . | . | . | . | . | -92 | . | .
COc1ccc(C2C=C(c3ccc(Br)cc3)Nc3nc(N4C(=O)CCC4=O)nn32)cc1 (configuration not stated) | -4 | -72 | 0 | -10 | 68* | 135* | 84* | 100*
SMILES | Mcl-1 Bim block | Mcl1 Bid PPI | Mcl1-Noxa inh | RBBP9 inhibitor | EBV gp42 inh | MCL1-BIM inh | Bcl-xL conf | MCL1 inh confirm
COc1cc(C2Nc3cccc4cccc(c34)N2)ccc1O | . | . | . | . | . | 13 | . | .
CCN(Cc1cccc(F)c1)C(=O)c1ccc2ccccc2n1 | . | . | . | . | . | 4 | . | .
CCCCC1=CC2=C(c3ccco3)C(=O)C(C)(OC(=O)c3ccc(OC)cc3)C(=O)C2=CN1CCCN(CC)CC (configuration not stated) | . | -54 | 9 | . | 14 | 53* | 158* | +
CN(C)CCCN1C(=O)c2cccc3c([N+](=O)[O-])ccc(c23)C1=O | 0 | -6 | 14 | -3 | 49 | 77* | 92* | 125*
CCN1C(=O)C(=O)N(CC(=O)NC(C)CCc2ccccc2)C1=O (configuration not stated) | . | . | . | . | . | -15 | . | .
Cn1c(=O)n(C)c2cc(NC(=O)c3ccc(F)cc3)ccc21 | . | . | . | . | . | -1 | . | .
Cc1ccc(C)c(S(=O)(=O)N2CCN(C(=O)CSC(=S)N3CCCC3)CC2)c1 | . | . | . | . | . | 1 | . | .
CCN(CC(=O)NCc1cccs1)C(=O)CCC(=O)c1ccc(C)cc1 | . | . | . | . | . | -5 | . | .
Cc1sc2ncn(CC(=O)NCCCC(=O)N3CCC(C(N)=O)CC3)c(=O)c2c1C | . | . | . | . | . | -2 | . | .
O=C(O)CCCN1C(=O)/C(=C/C=C/c2ccco2)SC1=S | . | 34 | 94* | 3 | -29 | 80* | 25 | 31
CCOc1ccc(C(=O)OCn2nnc3ccccc3c2=O)cc1OC | -10 | -35 | -11 | -10 | -21 | 3 | . | .
CCc1nnc(NC(=O)CSc2sc3c(O)cc(=O)[nH]c3c2C#N)s1 | . | . | . | . | . | 48* | 32* | 58*
Cc1cccc(C(=O)N2CCCC(N3CCN(c4ccccc4)CC3)C2)n1 (configuration not stated) | . | . | . | . | . | 8 | . | .
CCCCn1c(N)c(N(CCOC)C(=O)c2cc(=O)[nH]c3ccccc23)c(=O)[nH]c1=O | . | . | . | . | . | -3 | . | .
Cc1ccc(N2C3=C(C(=O)CC(C)(C)C3)C(c3cn(C)nc3C)C3=C2CC(C)(C)CC3=O)cc1 | . | . | . | . | . | 104* | 116* | 158*
c1cc(-c2nnc3n2CCCCC3)ccn1 | -1 | -11 | 9 | -9 | -2 | 84* | 10 | 10
CC(C)(C)c1cc[n+](-c2[nH]c(=O)sc2/C=N/NC([S-])=Nc2ccccc2)cc1 | . | -29 | 12 | -2 | 117* | 197* | 161* | 189*
CC1=CC(c2ccccc2)n2nc(NC(=O)CCCC(=O)O)nc2N1 (configuration not stated) | . | . | . | . | . | 3 | . | .
COC(=O)COc1ccc(C2Nc3c(Cl)ccc(C(=O)O)c3C3C=CCC32)cc1 (configuration not stated) | -6 | -4 | 18 | -1 | -9 | 53* | 34* | 32
Cc1nnc(NC(=O)c2cc(-c3ccco3)nc3ccccc23)s1 | . | . | . | . | . | 66* | 7 | 33
Nc1ccccc1C(=O)NC12CC3CC(CC(C3)C1)C2 | . | . | . | . | . | 0 | . | .

Screens from PubChem BioAssay.
